Laboratory results taken from ChEMBL document CHEMBL5653631, “A Potent and Selective ULK1 Inhibitor Suppresses Autophagy and Sensitizes Cancer Cells to Nutrient Stress” (iScience, 2018).

Assays:
[1] = biological target: Serine/threonine-protein kinase MAK (Homo sapiens) (UniProt P20794); assay: Inhibition of human recombinant MAK at 500 nM in presence of ATP by radiometric assay relative to control
[2] = biological target: Hepatocyte growth factor receptor (Homo sapiens) (UniProt P08581); assay: Inhibition of human recombinant MET at 500 nM related to control ULK1
[3] = biological target: T1, Aurora kinase A (Homo sapiens) (UniProt O14965); assay: Inhibition of human recombinant AurA at 500 nM related to control ULK1
T1 sequence (whole entry): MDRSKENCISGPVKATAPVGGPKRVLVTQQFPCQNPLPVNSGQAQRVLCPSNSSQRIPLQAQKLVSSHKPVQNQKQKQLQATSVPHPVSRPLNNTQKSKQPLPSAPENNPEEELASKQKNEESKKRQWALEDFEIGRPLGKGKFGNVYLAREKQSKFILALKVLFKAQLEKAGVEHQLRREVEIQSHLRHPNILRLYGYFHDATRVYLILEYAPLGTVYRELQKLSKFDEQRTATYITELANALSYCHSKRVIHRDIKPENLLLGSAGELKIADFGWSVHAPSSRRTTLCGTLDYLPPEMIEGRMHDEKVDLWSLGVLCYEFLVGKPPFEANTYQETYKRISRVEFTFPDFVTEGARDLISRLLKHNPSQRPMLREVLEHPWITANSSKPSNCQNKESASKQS
Method in brief: (§1)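 Panel of 327 recombinant human kinases, each assayed in vitro by radiometric activity assay in duplicate at a single inhibitor concentration per compound, chosen with reference to its ULK1 inhibition. Activity remaining was expressed as percent of vehicle control, and percent inhibition was calculated as 100 minus percent activity remaining.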

[4] = biological target: Tyrosine-protein kinase Fes/Fps (Homo sapiens) (UniProt P07332); assay: Inhibition of human recombinant FES at 500 nM in presence of ATP by radiometric assay relative to control
[5] = biological target: Tyrosine-protein kinase JAK1 (Homo sapiens) (UniProt P23458); assay: Inhibition of human recombinant JAK1 at 500 nM in presence of ATP by radiometric assay relative to control
[6] = biological target: MAP/microtubule affinity-regulating kinase 3 (Homo sapiens) (UniProt P27448); assay: Inhibition of human recombinant MARK3 at 15 nM in presence of ATP by radiometric assay relative to control
[7] = biological target: Mitogen-activated protein kinase 8 (Homo sapiens) (UniProt P45983); assay: Inhibition of human recombinant JNK1 at 15 nM in presence of ATP by radiometric assay relative to control
[8] = biological target: Serine/threonine-protein kinase ATR (Homo sapiens) (UniProt Q13535); assay: Inhibition of human recombinant ATR at 15 nM related to control ULK1
Method in brief: as §1

[9] = biological target: T1, Aurora kinase A (Homo sapiens); assay: Inhibition of human recombinant AurA at 40 nM related to control ULK1
Method in brief: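 Radiometric activity assays in a panel of 327 human recombinant kinases, each run in duplicate at one inhibitor concentration. Activity remaining is expressed as percent of vehicle control, and percent inhibition is calculated as 100% minus percent activity remaining.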

[10] = biological target: T2, Interleukin-1 receptor-associated kinase 4 (Homo sapiens) (UniProt Q9NWZ3); assay: Inhibition of human recombinant IRAK4 at 40 nM related to control ULK1
T2 sequence (whole entry): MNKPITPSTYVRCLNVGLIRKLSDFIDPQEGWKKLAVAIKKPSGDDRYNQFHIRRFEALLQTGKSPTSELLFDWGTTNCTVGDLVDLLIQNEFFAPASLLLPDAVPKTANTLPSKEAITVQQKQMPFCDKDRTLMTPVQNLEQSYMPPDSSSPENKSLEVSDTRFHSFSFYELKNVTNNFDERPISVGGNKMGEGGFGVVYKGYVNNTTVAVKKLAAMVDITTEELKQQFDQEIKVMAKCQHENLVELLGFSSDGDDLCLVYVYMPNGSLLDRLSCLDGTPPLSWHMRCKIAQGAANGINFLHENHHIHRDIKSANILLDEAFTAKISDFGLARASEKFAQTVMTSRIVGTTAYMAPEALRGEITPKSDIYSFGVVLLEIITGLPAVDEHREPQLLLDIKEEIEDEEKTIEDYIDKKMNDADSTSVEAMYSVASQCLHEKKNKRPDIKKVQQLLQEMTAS

[11] = biological target: T3, MAP kinase-activated protein kinase 5 (Homo sapiens) (UniProt Q8IW41); assay: Inhibition of human recombinant MAPKAPK5 at 40 nM related to control ULK1
T3 sequence (whole entry): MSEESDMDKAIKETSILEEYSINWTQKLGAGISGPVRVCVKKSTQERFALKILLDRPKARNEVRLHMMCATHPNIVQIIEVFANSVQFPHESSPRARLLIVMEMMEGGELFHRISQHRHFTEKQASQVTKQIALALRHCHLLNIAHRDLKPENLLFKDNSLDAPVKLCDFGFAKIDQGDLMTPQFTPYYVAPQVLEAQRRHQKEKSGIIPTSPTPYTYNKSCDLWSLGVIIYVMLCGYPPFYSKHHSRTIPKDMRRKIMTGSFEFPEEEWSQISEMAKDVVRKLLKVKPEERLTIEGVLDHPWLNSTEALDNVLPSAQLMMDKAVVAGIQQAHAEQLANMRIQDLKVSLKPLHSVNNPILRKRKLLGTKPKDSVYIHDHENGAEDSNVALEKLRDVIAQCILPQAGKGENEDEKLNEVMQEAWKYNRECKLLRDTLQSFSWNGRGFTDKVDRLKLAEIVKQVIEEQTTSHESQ

[12] = biological target: Cyclin-dependent kinase 13 (Homo sapiens) (UniProt Q14004); assay: Inhibition of human recombinant CHED at 40 nM related to control ULK1

Chain of MAP/microtubule affinity-regulating kinase 3 (Homo sapiens) (P27448 whole entry, looked up): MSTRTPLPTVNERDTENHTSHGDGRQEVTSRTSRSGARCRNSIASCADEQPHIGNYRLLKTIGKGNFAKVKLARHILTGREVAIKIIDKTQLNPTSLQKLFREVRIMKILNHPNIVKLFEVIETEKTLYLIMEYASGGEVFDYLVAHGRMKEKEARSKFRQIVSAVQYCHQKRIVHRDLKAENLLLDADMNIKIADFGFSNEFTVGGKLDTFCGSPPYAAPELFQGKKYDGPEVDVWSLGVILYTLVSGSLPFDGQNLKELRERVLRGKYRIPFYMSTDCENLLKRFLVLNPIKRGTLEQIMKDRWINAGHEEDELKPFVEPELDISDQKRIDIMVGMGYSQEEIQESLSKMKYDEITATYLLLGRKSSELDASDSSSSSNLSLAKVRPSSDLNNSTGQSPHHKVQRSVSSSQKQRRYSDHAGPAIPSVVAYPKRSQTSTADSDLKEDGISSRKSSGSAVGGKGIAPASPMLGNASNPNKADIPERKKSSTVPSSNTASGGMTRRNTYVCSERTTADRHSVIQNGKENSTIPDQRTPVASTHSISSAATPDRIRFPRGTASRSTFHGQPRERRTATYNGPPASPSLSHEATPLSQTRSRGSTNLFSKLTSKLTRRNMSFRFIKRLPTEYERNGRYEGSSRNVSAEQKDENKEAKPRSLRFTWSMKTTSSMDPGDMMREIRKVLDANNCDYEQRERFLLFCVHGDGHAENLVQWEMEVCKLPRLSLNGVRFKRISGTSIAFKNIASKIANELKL
Chain of Tyrosine-protein kinase Fes/Fps (Homo sapiens) (P07332 whole entry): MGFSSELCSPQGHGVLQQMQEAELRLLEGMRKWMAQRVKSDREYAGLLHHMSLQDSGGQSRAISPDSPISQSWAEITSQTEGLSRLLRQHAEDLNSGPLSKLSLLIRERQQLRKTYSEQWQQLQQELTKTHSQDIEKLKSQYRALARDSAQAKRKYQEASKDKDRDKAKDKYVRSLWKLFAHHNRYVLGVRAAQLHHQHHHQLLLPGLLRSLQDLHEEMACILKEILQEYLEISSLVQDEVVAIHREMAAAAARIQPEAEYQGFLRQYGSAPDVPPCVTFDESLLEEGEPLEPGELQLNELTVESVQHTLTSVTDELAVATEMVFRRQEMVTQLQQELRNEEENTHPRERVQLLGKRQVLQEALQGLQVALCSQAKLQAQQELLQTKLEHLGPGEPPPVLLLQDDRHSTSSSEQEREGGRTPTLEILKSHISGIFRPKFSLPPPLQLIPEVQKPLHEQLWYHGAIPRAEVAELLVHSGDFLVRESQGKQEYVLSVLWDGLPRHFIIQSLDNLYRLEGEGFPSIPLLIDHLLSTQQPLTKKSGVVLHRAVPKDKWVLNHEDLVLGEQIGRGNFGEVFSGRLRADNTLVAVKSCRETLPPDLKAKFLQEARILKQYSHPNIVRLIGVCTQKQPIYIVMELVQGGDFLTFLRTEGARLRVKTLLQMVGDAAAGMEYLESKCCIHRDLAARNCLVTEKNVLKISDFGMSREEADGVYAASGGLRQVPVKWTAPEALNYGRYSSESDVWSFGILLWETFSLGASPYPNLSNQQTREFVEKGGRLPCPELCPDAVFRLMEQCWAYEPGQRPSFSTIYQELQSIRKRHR
Chain of Tyrosine-protein kinase JAK1 (Homo sapiens) (P23458 whole entry): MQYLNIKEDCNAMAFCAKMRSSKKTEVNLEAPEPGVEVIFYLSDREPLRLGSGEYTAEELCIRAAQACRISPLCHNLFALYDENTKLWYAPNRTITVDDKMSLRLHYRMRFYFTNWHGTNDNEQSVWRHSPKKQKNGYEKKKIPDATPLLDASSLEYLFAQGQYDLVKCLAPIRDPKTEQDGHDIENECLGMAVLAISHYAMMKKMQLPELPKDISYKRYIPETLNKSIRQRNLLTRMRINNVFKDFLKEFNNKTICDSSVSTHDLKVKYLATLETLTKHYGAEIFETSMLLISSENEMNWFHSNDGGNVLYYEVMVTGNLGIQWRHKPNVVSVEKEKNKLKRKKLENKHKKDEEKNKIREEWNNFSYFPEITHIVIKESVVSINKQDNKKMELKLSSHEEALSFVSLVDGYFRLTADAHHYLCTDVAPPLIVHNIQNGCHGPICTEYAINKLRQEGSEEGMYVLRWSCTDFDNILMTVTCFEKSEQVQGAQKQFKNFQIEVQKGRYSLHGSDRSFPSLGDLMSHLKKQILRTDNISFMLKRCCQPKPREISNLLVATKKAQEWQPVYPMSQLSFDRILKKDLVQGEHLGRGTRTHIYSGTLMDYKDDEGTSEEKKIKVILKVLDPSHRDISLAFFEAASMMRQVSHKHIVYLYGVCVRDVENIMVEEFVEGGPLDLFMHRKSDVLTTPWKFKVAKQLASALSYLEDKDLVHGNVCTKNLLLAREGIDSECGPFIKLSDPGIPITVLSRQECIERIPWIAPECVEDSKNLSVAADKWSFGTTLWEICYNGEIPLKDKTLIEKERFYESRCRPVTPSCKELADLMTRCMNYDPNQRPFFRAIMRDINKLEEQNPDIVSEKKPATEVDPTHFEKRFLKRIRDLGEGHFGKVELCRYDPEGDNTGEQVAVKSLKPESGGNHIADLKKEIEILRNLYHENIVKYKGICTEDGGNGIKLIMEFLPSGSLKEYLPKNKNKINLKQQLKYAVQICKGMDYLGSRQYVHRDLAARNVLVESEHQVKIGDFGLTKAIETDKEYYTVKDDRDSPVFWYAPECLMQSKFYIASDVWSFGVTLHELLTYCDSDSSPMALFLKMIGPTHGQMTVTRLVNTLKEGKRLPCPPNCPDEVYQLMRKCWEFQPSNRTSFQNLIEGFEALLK
Chain of Hepatocyte growth factor receptor (Homo sapiens) (P08581 whole entry, looked up): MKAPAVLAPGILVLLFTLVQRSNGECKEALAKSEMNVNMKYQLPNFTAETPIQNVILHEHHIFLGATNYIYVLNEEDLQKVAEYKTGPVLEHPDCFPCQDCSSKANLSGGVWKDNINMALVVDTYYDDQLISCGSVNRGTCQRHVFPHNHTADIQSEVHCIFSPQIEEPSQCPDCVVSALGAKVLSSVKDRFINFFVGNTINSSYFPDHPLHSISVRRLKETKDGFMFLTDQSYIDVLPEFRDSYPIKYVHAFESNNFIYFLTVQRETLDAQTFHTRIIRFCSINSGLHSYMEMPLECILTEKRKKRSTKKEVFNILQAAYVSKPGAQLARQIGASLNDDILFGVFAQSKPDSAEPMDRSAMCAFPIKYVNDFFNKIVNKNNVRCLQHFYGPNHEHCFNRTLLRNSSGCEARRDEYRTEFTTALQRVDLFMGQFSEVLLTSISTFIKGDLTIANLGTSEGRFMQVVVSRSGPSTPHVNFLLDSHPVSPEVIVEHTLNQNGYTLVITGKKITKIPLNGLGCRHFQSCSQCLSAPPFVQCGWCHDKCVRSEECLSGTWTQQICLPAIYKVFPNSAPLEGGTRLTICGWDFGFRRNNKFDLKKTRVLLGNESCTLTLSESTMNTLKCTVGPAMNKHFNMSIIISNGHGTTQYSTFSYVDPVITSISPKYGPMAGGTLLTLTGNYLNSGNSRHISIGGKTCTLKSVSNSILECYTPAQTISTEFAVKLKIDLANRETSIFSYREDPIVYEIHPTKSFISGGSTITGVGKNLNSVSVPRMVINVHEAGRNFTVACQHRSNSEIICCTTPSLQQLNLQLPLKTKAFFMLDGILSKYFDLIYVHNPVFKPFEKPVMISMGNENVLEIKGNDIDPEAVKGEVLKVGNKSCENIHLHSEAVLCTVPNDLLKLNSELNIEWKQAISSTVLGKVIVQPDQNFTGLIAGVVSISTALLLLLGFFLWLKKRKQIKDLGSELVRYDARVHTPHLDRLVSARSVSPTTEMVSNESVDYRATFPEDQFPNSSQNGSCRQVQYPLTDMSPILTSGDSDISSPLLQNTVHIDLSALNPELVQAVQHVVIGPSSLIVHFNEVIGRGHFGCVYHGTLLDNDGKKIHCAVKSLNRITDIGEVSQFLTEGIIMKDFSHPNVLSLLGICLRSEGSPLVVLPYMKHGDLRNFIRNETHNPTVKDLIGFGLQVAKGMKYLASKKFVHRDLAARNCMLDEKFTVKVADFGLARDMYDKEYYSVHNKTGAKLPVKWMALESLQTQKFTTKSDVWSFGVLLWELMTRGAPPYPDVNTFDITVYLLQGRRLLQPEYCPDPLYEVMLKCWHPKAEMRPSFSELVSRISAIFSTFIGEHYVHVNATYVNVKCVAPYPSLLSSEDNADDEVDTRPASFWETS
Chain of Mitogen-activated protein kinase 8 (Homo sapiens) (P45983 whole entry): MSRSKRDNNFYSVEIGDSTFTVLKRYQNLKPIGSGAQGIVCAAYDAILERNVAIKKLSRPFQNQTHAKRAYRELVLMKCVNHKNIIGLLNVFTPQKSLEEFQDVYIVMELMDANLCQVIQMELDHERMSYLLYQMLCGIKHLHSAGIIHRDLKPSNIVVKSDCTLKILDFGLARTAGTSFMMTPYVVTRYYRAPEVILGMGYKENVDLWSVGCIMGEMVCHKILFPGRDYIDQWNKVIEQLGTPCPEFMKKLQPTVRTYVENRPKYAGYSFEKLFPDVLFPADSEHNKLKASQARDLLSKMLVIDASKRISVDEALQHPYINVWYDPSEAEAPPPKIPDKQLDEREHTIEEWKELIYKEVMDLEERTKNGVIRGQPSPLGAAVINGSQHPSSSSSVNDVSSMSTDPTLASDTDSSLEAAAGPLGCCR

For `CNC(=O)c1ccccc1Oc1nc(Nc2cc(OC)c(OC)c(OC)c2)ncc1Br`, the inhibition [1] was 36%, the fold change (FC) [2] was 0.43 and the fold change (FC) [3] was 1.08. The inhibition [4] was 28% and the inhibition [5] was 39%.

`CC(C)[C@H](NC(=O)c1cc(-c2cnn3cc(-c4ccc(OCCN5CCCCC5)cc4)cnc23)cs1)C(F)(F)F` gave an inhibition [6] of 63%, an inhibition [7] of 8% and a fold change (FC) [8] of 0.05.

Compound `O=C(N[C@@H](C1CC1)C(F)(F)F)c1cc(-c2cnn3cc(-c4ccc(F)cc4)cnc23)cs1` has a fold change (FC) [9] of 0.3, a fold change (FC) [10] of 0 and a fold change (FC) [11] of 0. It also gave a fold change (FC) [12] of 0.05.
